# Measured values pooled from the literature.
# Target: Cytochrome P450 2D6 (CYP2D6, Homo sapiens, UniProt P10635)
# Observed: enzyme activity
# Action: inhibitor
SMILES,assay,test system,setting,endpoint,result
Cc1coc([C@H]2C[C@H]3[C@@H](CF)SC(N)=N[C@@]3(c3ccc(F)cc3F)CO2)n1,,"human, liver microsomes",pH 7.4,IC50,> 30 µM
COc1ccc2c(Cc3ccccc3F)c3n(c(=O)c2c1OC)CCc1cc2c(cc1-3)OCO2,,,,IC50,> 10 µM
CCc1cc(/C(C)=N/OCc2ccc(C3CCCCC3)c(C(F)(F)F)c2)ccc1CN1CC(C(=O)O)C1,,"human, liver microsomes",20 min,IC50,> 1.1 µM
N#C[C@H](C[C@@H]1CCCNC1=O)NC(=O)[C@H](CC1CC1)NC(=O)c1cc2cccc(Cl)c2[nH]1,,"human, liver microsomes",,IC50,50.7 µM
Nc1nc(N)c2nc(CNc3ccc(C(=O)NCCc4ccccc4)cc3)cnc2n1,luciferase,,,IC50,10.5 µM
O=c1c(O)c(-c2ccc(O)c(O)c2)oc2cc(O)cc(O)c12,fluorescence,,pH 7.4,IC50,0.65 µM
C=CC(=O)Nc1cc(Nc2nccc(Nc3cc(Cl)c(F)cc3C(C)(C)O)n2)c(OC)cc1N1CC[C@@H](N(C)C)C1,,"human, liver microsomes",,IC50,6.3 µM
Cc1coc([C@H]2C[C@H]3[C@@H](C)SC(N)=N[C@@]3(c3ccc(F)cc3F)CO2)n1,,"human, liver microsomes",pH 7.4,IC50,> 30 µM
Fc1ccc(Nc2c(-c3ccccn3)nc3ccc(C4CC4)cn23)cc1,,,,IC50,1.5 µM
Nc1nc(N)c2nc(CNc3cccc4ccccc34)cnc2n1,luciferase,,,IC50,0.832 µM
Cc1cc(C)c2c(c1)[C@@H](N(Cc1cc(C(F)(F)F)cc(C(F)(F)F)c1)c1nnn(C)n1)CCCN2C[C@H]1CC[C@H](C(=O)O)CC1,,"human, liver microsomes",pH 7.4,Ki,2.1 µM
C[C@H]1CN(c2n[nH]c3nc(N[C@H]4CC[C@H](NS(=O)(=O)CCC(F)(F)F)CC4)ncc23)CCO1,,,,IC50,> 100 µM
